The source made the active and inactive calls. No cut-off for these calls is given here.
Key:
HUVEC [1] = assay: Antiproliferative activity against HUVEC incubated for 48 hrs by MTT assay; format: functional, cell-based; settings: Homo sapiens
How it was run: (§1)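 8000 cells per well in complete medium, settled overnight at 37 °C under 5% CO2. Compounds were added from DMSO over a range of concentrations and incubated 48 h at 37 °C. MTT (5% solution) was added for 4 h and absorbance read at 570 nm. IC50 was taken from survival-versus-concentration curves. Negative control was 0.1% DMSO.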

HepG2 = assay: Antiproliferative activity against human HepG2 cells incubated for 48 hrs by MTT assay; format: functional, cell-based; settings: HepG2, 48 h; how it was run: as §1
T47D = assay: Antiproliferative activity against human T47D cells incubated for 48 hrs by MTT assay; format: functional, cell-based; how it was run: as §1
PC-3 [2] = assay: Antiproliferative activity against human PC-3 cells incubated for 48 hrs by MTT assay; format: functional, cell-based; settings: PC-3, 48 h; how it was run: as §1
[3] = Cytotoxicity against human Hu02 cells incubated for 48 hrs by MTT assay; format: cell-based; settings: Hu02, 48 h; how it was run: as §1
PC-3 [4] = assay: Induction of cell cycle arrest in human PC-3 cells assessed as number of cells at SubG1 phase at IC50 after 48 hrs by flow cytometry; format: functional
PC-3 [5] = assay: Induction of cell cycle arrest in human PC-3 cells assessed as number of cells at S phase at IC50 after 48 hrs by flow cytometry (reference value: 44.12%); format: functional
HUVEC [6] = assay: Induction of cell cycle arrest in HUVEC assessed as number of cells at G1 phase at IC50 after 48 hrs by flow cytometry (reference value: 40.93%); format: functional, Homo sapiens
How it was run: (§2)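 Cells were PI-stained and analysed by flow cytometry, with the phase fractions (subG1, G1, S, G2/M) taken from DNA content.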

PC-3 [7] = assay: Down-regulation of VEGFR2 phosphorylation in human PC-3 cells at 48 hrs by Western blot analysis; format: functional, cell-based; settings: dose 2.4-5.4 µM
How it was run: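 PC3 cells treated for 48 h at 2.4, 3.6 and 5.4 µM. Lysates run on 12% SDS-PAGE and transferred to nitrocellulose. Membranes probed overnight at 4 °C (12 h) for VEGFR-2 and p-VEGFR-2, with beta-actin as loading control. Detection by ECL.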

PC-3 [8] = assay: Induction of apoptosis in human PC-3 cells assessed as viable cells at IC50 measured after 48 hrs by Annexin V-FITC/propidium iodide staining based flow cytometry (reference value: 81.4%); format: functional
HUVEC [9] = assay: Induction of apoptosis in HUVEC assessed as early apoptotic cells at IC50 measured after 48 hrs by Annexin V-FITC/propidium iodide staining based flow cytometry (reference value: 4.51%); format: functional, Homo sapiens
HUVEC [10] = assay: Induction of apoptosis in HUVEC assessed as necrotic cells at IC50 measured after 48 hrs by Annexin V-FITC/propidium iodide staining based flow cytometry (reference value: 0.891%); format: functional, Homo sapiens
PC-3 [11] = assay: Induction of apoptosis in human PC-3 cells assessed as late apoptotic cells at IC50 measured after 48 hrs by Annexin V-FITC/propidium iodide staining based flow cytometry (reference value: 5.16%); format: functional
HUVEC [12] = assay: Induction of apoptosis in HUVEC assessed as late apoptotic cells at IC50 measured after 48 hrs by Annexin V-FITC/propidium iodide staining based flow cytometry (reference value: 7.23%); format: functional, Homo sapiens
PC-3 [13] = assay: Down-regulation of VEGFR2 phosphorylation in human PC-3 cells by Western blot analysis; format: functional, cell-based; settings: time 24-72 hrs, TDE = time-dependent effect
HUVEC [14] = assay: Induction of cell cycle arrest in HUVEC assessed as number of cells at S phase at IC50 after 48 hrs by flow cytometry (reference value: 41.49%); format: functional, Homo sapiens; how it was run: as §2
PC-3 [15] = assay: Induction of cell cycle arrest in human PC3 cells assessed as accumulation at G1 phase at IC50 after 48 hrs by flow cytometry (reference value: 44.11%); format: functional
HUVEC [16] = assay: Induction of apoptosis in HUVEC assessed as viable cells at IC50 measured after 48 hrs by Annexin V-FITC/propidium iodide staining based flow cytometry (reference value: 87.4%); format: functional, Homo sapiens
PC-3 [17] = assay: Induction of apoptosis in human PC-3 cells assessed as necrotic cells at IC50 measured after 48 hrs by Annexin V-FITC/propidium iodide staining based flow cytometry (reference value: 7.74%); format: functional
HUVEC [18] = assay: Induction of cell cycle arrest in HUVEC assessed as number of cells at G2 phase at IC50 after 48 hrs by flow cytometry (reference value: 6.25%); format: functional, Homo sapiens; how it was run: as §2
PC-3 [19] = assay: Induction of apoptosis in human PC-3 cells assessed as early apoptotic cells at IC50 measured after 48 hrs by Annexin V-FITC/propidium iodide staining based flow cytometry (reference value: 4.7%); format: functional
Chorioallantoic membrane [20] = assay: Vascular disruptive effect in chicken fertilized egg chorioallantoic membrane assessed as decrease in number of capillary blood vessels by CAM assay relative to control; format: functional, tissue-based; design: concentration or dose not given beside the values; settings: Gallus gallus, dose or concentration not given here
PC-3 [21] = assay: Induction of cell cycle arrest in human PC-3 cells assessed as number of cells at G2 phase at IC50 after 48 hrs by flow cytometry (reference value: 15.97%); format: functional
Chorioallantoic membrane [22] = assay: Vascular disruptive effect in chicken fertilized egg chorioallantoic membrane assessed as reduced length of blood vessels by CAM assay; format: functional, tissue-based; settings: Gallus gallus

| IC50 (HepG2) | IC50 (T47D) | IC50 (PC-3 [2]) | SMILES | IC50 (HUVEC [1]) | inhibition (Chorioallantoic membrane [20]) | also measured |
| --- | --- | --- | --- | --- | --- | --- |
| 22.9 µM | 43.9 µM | 8 µM | O=C(Nc1cccc(Cl)c1)Nc1nnc(Sc2ncnc3scc(-c4ccncc4)c23)s1 | 21 µM | – | – |
| 52 µM | 17.8 µM | 2.1 µM | Cc1ccc(NC(=O)Nc2nnc(Sc3ncnc4scc(-c5ccncc5)c34)s2)cc1 | 19.3 µM | – | – |
| 15.3 µM | 45.1 µM | 11.5 µM | O=C(Nc1cccc(C(F)(F)F)c1)Nc1nnc(Sc2ncnc3scc(-c4ccncc4)c23)s1 | 22.4 µM | – | – |
| 31.7 µM | 18.9 µM | 0.97 µM | O=C(Nc1ccc(F)cc1)Nc1nnc(Sc2ncnc3scc(-c4ccncc4)c23)s1 | 28.3 µM | 27% | Activity (PC-3 [4]): 9.73%; Activity (PC-3 [5]): 29.76%; Activity (PC-3 [8]): 43.3%; Activity (PC-3 [11]): 23%; Activity (PC-3 [15]): 55.92%; Activity (PC-3 [17]): 32.2%; Activity (PC-3 [19]): 1.47%; inhibition (Chorioallantoic membrane [22]): inactive |
| 28.9 µM | 23.3 µM | 7.7 µM | O=C(Nc1ccc(Cl)cc1)Nc1nnc(Sc2ncnc3scc(-c4ccncc4)c23)s1 | 11.6 µM | 21% | inhibition (Chorioallantoic membrane [22]): inactive |
| 19.4 µM | 23.3 µM | 5.7 µM | O=C(Nc1ccccc1)Nc1nnc(Sc2ncnc3scc(-c4ccncc4)c23)s1 | 19.3 µM | – | – |

More lines, now with the values behind:

| SMILES | IC50 (HepG2) | IC50 (T47D) | IC50 (PC-3 [2]) | IC50 (HUVEC [1]) | inhibition (Chorioallantoic membrane [20]) | also measured |
| --- | --- | --- | --- | --- | --- | --- |
| O=C(Nc1ccc(Cl)c(Cl)c1)Nc1nnc(Sc2ncnc3scc(-c4ccncc4)c23)s1 | 61.9 µM | 14.6 µM | 3.6 µM | 7.8 µM | 65% | IC50 [3]: 34.3 µM; Activity (PC-3 [4]): 4.38%; Activity (PC-3 [5]): 40.58%; Activity (HUVEC [6]): 48.3%; inhibition (PC-3 [7]): Dose-dependent effect; Activity (PC-3 [8]): 43.2%; Activity (HUVEC [9]): 4.65%; Activity (HUVEC [10]): 21%; Activity (PC-3 [11]): 37%; Activity (HUVEC [12]): 17%; inhibition (PC-3 [13]): Tde; Activity (HUVEC [14]): 49.8%; Activity (PC-3 [15]): 45.2%; Activity (HUVEC [16]): 55.2%; Activity (PC-3 [17]): 12.6%; Activity (HUVEC [18]): 5.53%; Activity (PC-3 [19]): 7.17%; Activity (PC-3 [21]): 12.85%; inhibition (Chorioallantoic membrane [22]; dose or concentration not given here): 46% |
| Cc1cccc(NC(=O)Nc2nnc(Sc3ncnc4scc(-c5ccncc5)c34)s2)c1 | 20.7 µM | 27.2 µM | 5.2 µM | 12.2 µM | 29% | inhibition (Chorioallantoic membrane [22]): inactive |
| O=C(Nc1ccc(Cl)c(C(F)(F)F)c1)Nc1nnc(Sc2ncnc3scc(-c4ccncc4)c23)s1 | 45.3 µM | 28 µM | 12.1 µM | 18.4 µM | – | – |
| COc1ccc(NC(=O)Nc2nnc(Sc3ncnc4scc(-c5ccncc5)c34)s2)cc1 | 14.6 µM | > 100 µM | 9.9 µM | 16.9 µM | – | – |
| COc1cccc(NC(=O)Nc2nnc(Sc3ncnc4scc(-c5ccncc5)c34)s2)c1 | 28.4 µM | 56.9 µM | 6.8 µM | 67.7 µM | – | – |
| CNC(=O)c1cc(Oc2ccc(NC(=O)Nc3ccc(Cl)c(C(F)(F)F)c3)cc2)ccn1 [SORAFENIB] | 29.6 µM | 6.4 µM | 15.5 µM | 2.8 µM | – | IC50 [3]: 40 µM; Activity (PC-3 [5]): 22.32%; Activity (HUVEC [6]): 58.69%; Activity (PC-3 [8]): 57.9%; Activity (HUVEC [10]): 16.4%; Activity (HUVEC [12]): 23.8%; Activity (HUVEC [14]): 27.1%; Activity (PC-3 [15]): 66.19%; Activity (HUVEC [16]): 59.9%; Activity (PC-3 [17]): 23.6%; Activity (PC-3 [19]): 1.92% |
| O=C(Nc1cccc(F)c1)Nc1nnc(Sc2ncnc3scc(-c4ccncc4)c23)s1 | 64.1 µM | 16.7 µM | 6.6 µM | 13.7 µM | 35% | inhibition (Chorioallantoic membrane [22]): inactive |
| Cc1ccc(NC(=O)Nc2nnc(Sc3ncnc4scc(-c5ccncc5)c34)s2)cc1Cl | 16 µM | 34.8 µM | 4.7 µM | 23.2 µM | – | – |

Source: ChEMBL document CHEMBL4732131, “Design, synthesis and evaluation of novel thienopyrimidine-based agents bearing diaryl urea functionality as potential inhibitors of angiogenesis” (Eur J Med Chem, 2021)
